Data taken from ChEMBL document CHEMBL1132689, “New tetracyclic analogues of photochemotherapeutic drugs 5-MOP and 8-MOP: synthesis, DNA interaction, and antiproliferative activity” (J Med Chem, 1999).
pIC50: −log10 of the molar value. Active and inactive are the calls of the source. The calls are words filed in the database; no cut-off is given here.

Assays:
[1] = system: HeLa; experiment: The compound was tested in vitro for growth inhibition against HeLa(human cervix adenocarcinoma) cell line in the dark; type: functional, cell-based
[2] = species on record: Cavia porcellus; experiment: The compound was tested for photo antiproliferative activity and ability to induce erythema on guinea pig skin; --- = absent; type: functional, organism-based
How it was run: (§1)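 Depilated albino guinea pigs (outbred Dunkin-Hartley) given topical ethanol solution on skin, new compounds up to 50 μg cm-2, 5-MOP and 8-MOP at 10 μg cm-2; kept dark 45 min, then treated skin irradiated with 20 kJ m-2 UVA (lamps emitting over 90% at 365 nm); erythema scored after 48 h.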

[3] = system: HL-60; experiment: The compound was tested in vitro for growth inhibition against HL-60(human promyelocytic leukemia) cell line in the dark; type: functional, cell-based
[4] = system: HeLa; experiment: The compound was tested in vitro for growth inhibition against HeLa(human cervix adenocarcinoma) cell line in the presence of UVA(ultra violet A irradiated); type: functional, cell-based; conditions: light or radiation study
How it was run: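 HeLa (F-12 with 10% heat-inactivated FCS) seeded 10^5/well for 24 h; medium changed to phenol red-free DMEM with test agent, 1 h later irradiated with UVA 0.793 J cm-2 at 365 nm; drug medium removed, cells kept 24 h in complete F-12; trypan blue viability; IC50 as 50% cell-number reduction versus control.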

[5] = system: HL-60; experiment: The compound was tested in vitro for growth inhibition against HL-60(human promyelocytic leukemia) cell line in the presence of UVA(ultra violet A irradiated); type: functional, cell-based; conditions: HL-60, light or radiation study
[6] = system: Cavia porcellus; experiment: The compound was tested for photo antiproliferative activity and ability to induce erythema on guinea pig skin; +++ = strong (without edema); type: functional, organism-based; how it was run: as §1
[7] = species on record: Cavia porcellus; experiment: The compound was tested for photo antiproliferative activity and ability to induce erythema on guinea pig skin; +-- = mild; type: functional, organism-based; how it was run: as §1

Row | Compound | pIC50 [1] | Formation of erythema [2] | pIC50 [3] | pIC50 [4] | pIC50 [5] | Formation of erythema [6] | Formation of erythema [7]
1 | Cc1cc(=O)oc2c(OCCCN(C)C)c3oc4ccccc4c3cc12 | 5.02 | inactive | 5.38 | 7.10 | 6.22 | – | –
2 | Cc1cc(=O)oc2cc3oc4ccccc4c3c(OCCCN(C)C)c12 | < 4.70 | inactive | 5.04 | 5.55 | 6.14 | – | –
3 | Cc1cc(=O)oc2c(O)c3oc4ccccc4c3cc12 | < 4.70 | inactive | < 4.70 | < 4.70 | < 4.70 | – | –
4 | COc1c2c(C)cc(=O)oc2cc2oc3c(c12)CCCC3 | < 4.70 | inactive | < 4.70 | 5.34 | 5.31 | – | –
5 | Cc1cc(=O)oc2c(O)c3oc4c(c3cc12)CCCC4 | < 4.70 | inactive | < 4.70 | < 4.70 | < 4.70 | – | –
6 | Cc1cc(=O)oc2cc3oc4ccccc4c3c(O)c12 | < 4.70 | inactive | < 4.70 | < 4.70 | < 4.70 | – | –
7 | COc1c2oc(=O)cc(C)c2cc2c1oc1ccccc12 | < 4.70 | inactive | < 4.70 | < 4.70 | 5.19 | – | –
8 | COc1c2ccoc2cc2oc(=O)ccc12 [BERGAPTEN] | < 4.70 | – | < 4.70 | 4.79 | 5.47 | Active | –
9 | Cc1cc(=O)oc2cc3oc4c(c3c(O)c12)CCCC4 | < 4.70 | inactive | < 4.70 | < 4.70 | 5.14 | – | –
10 | Cc1cc(=O)oc2cc3oc4c(c3c(OCCCN(C)C)c12)CCCC4 | < 4.70 | – | 4.86 | 5.43 | 5.47 | – | +--
11 | COc1c2c(C)cc(=O)oc2cc2oc3ccccc3c12 | < 4.70 | inactive | < 4.70 | < 4.70 | 5.35 | – | –
12 | COc1c2occc2cc2ccc(=O)oc12 [METHOXSALEN] | < 4.70 | – | < 4.70 | 5.00 | 5.27 | Active | –
13 | Cc1cc(=O)oc2c(OCCCN(C)C)c3oc4c(c3cc12)CCCC4 | < 4.70 | – | 4.91 | 5.92 | 6.22 | strong (without edema) | –
14 | COc1c2oc(=O)cc(C)c2cc2c3c(oc12)CCCC3 | < 4.70 | inactive | < 4.70 | < 4.70 | 5.46 | – | –
